Results gathered from unrelated publications.
Each line is one published result; the experiments were not run side by side.
Target: Calcium/calmodulin-dependent protein kinase type 1G (CAMK1G, Homo sapiens, UniProt Q96NX5)

`CN(c1nccc(-c2cnn3ncccc23)n1)C1CC1` has a remaining binding of 100% (binding; 1 µM).
For `COc1ccc2cc(OCC3(C(=O)O)CN(C(=O)c4ccc(F)cc4)C3)ccc2c1`, the remaining binding was 100% (cell-free assay, competition with immobilised ligand; 1 µM).
For `C=CC(=O)N1CCC(C(=O)NCC(=O)N2CCN(c3nc(-c4cnc(N)nc4C(F)F)nc(N4CCOCC4)n3)CC2)CC1`, the remaining binding was 100% (binding, competition with immobilised ligand; 1 µM).
The remaining binding of `O=C(NCC1CCOCC1)c1n[nH]cc1NC(=O)c1c(F)cccc1F` is reported as 96% (binding, competition with immobilised ligand; 1 µM).
`O=C(Nc1ccc(Oc2ccc(F)cc2)cc1)N1CCc2ncccc2[C@H]1c1ccc(F)cc1` gave a remaining binding of 100% (cell-free assay, competition with immobilised ligand; 1 µM).
`COc1cnc(Nc2cccc(S(N)(=O)=O)c2)nc1N1CCN(c2ccccc2)C(=O)C1` gave a remaining binding of 100% (binding, competition with immobilised ligand; 1 µM).
`O=C(c1ccc(Nc2ncc(Cl)c(-c3cc4ccccc4s3)n2)cc1)N1CCC(N2CCCC2)CC1` has a remaining binding of 82% (binding, competition with immobilised ligand; 1 µM).
`COCCOc1nc(-c2ccc(Cl)nc2)nc2c1CN(C(=O)c1ncn3ccccc13)CC2` has a remaining binding of 100% (cell-free assay, competition with immobilised ligand; 0.1 µM).
For `COc1cnc(Nc2cccc(S(N)(=O)=O)c2)nc1N1CCN(c2ccccc2)CC1`, the remaining binding was 86% (binding, competition with immobilised ligand; 1 µM).
For `O=C(NC[C@@H]1[C@H]2CN(C(=O)OCc3cc(C(F)(F)F)cc(C(F)(F)F)c3)C[C@@H]12)c1ccc2[nH]nnc2c1`, the remaining binding was 100% (cell-free assay, competition with immobilised ligand; 1 µM).
`CN(CCCC(F)(F)F)c1nccc(-c2cnn3ncccc23)n1` has a remaining binding of 100% (binding; 1 µM).
With `O=C(NCCCN1CCOCC1)c1ccc(Nc2nccc(-c3cc4ccccc4s3)n2)cc1` the remaining binding was 98% (binding, competition with immobilised ligand; 1 µM).
`N[C@@H]1CCN(c2nccc(-c3cnn4ncccc34)n2)C1` gave a remaining binding of 100% (binding; 1 µM).
With `N#Cc1ccc(Nc2ccc3[nH]c(=O)[nH]c3c2)c(Cl)c1` the remaining binding was 100% (cell-free assay, competition with immobilised ligand; 1 µM).
`CC1CCCN1c1nccc(-c2cnn3ncccc23)n1` (stereo not shown) has a remaining binding of 100% (binding, competition with immobilised ligand; 1 µM).
`O=C(c1ccc(Nc2ncc(Cl)c(-c3ccc(Cl)s3)n2)cc1)N1CCC(N2CCCC2)CC1` has a remaining binding of 80% (binding, competition with immobilised ligand; 1 µM).
The remaining binding of `C[C@@H]1CCN(c2nccc(-c3cnn4ncccc34)n2)C1` is reported as 91% (binding; 1 µM).
`COc1cc(-c2cn(C3CCc4ccccc4N(CC(F)(F)F)C3=O)nn2)ccc1-n1ccc(C)n1` (stereo not shown) gave a remaining binding of 100% (cell-free assay, competition with immobilised ligand; 1 µM).
For `CN(C)c1ncc(F)c(-c2cnn3ncccc23)n1`, the remaining binding was 96% (binding, competition with immobilised ligand; 1 µM).
For `COc1cc(-c2cn(C3CCc4c(F)cccc4N(CC(F)(F)F)C3=O)nn2)ccc1-n1cnc(C)c1` (stereo not shown), the remaining binding was 100% (cell-free assay, competition with immobilised ligand; 1 µM).
For `C[C@@H](c1ccc(-n2cnc3c(N)ncnc32)cc1)N1CCc2nn(C)c(Cc3ccccc3)c2C1=O`, the remaining binding was 95% (binding, competition with immobilised ligand; 0.1 µM).
The remaining binding of `F[C@@H]1CCN(c2nccc(-c3cnn4ncccc34)n2)C1` is reported as 100% (binding; 1 µM).
